Reference: ChEMBL document CHEMBL3525903 (Drug Metab Dispos, 2013)

Experiments:
[1] = target: T1, Solute carrier family 22 member 11 (Homo sapiens, UniProt Q9NSA0); assay: Inhibition of OAT4 (unknown origin) expressed in HEK293 cells assessed as reduction of [3H]E-sul substrate uptake at 100 uM by liquid scintillation counting; type: ADME, cell-based; conditions: hek293, 100 µM
T1 sequence (Q9NSA0 whole entry): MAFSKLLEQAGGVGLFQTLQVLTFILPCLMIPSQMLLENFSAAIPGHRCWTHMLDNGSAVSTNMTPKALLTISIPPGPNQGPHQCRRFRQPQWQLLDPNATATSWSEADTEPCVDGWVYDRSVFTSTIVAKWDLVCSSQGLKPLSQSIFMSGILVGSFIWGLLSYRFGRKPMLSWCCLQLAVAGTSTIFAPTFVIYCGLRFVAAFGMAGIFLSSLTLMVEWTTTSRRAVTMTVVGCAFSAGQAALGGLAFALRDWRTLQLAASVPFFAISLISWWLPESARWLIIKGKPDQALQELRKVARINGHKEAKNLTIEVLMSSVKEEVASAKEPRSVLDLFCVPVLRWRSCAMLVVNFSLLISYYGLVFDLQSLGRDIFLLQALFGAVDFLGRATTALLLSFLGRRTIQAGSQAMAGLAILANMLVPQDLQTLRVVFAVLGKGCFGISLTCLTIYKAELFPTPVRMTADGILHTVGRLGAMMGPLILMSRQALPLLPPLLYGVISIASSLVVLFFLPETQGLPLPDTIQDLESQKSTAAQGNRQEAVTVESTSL
Procedure, shortened: (§1)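 HEK293 cells transiently transfected with OAT, OATP or OCT plasmid (FuGENE6; 24 h, then 24 h more with sodium butyrate), or stable OCTN1/OCTN2 lines; vector-transfected cells as control. Washed, preincubated 15–60 min at 37 °C in modified Krebs-Henseleit/25 mM HEPES buffer. Uptake of radiolabelled substrate, 100 µM inhibitor. Cells lysed in NaOH and counted by scintillation; counts normalised to medium radioactivity and Lowry protein; vector uptake subtracted.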

[2] = Permeability assessed as human P-glycoprotein-mediated transport across apical to basolateral side expressed in pig LLC-PK1 cells by measuring membrane permeability time by Transwell experiment/liquid scintillation counting; type: ADME, cell-based
[3] = target: T2, Solute carrier organic anion transporter family member 1B1 (Homo sapiens, UniProt Q9Y6L6); assay: Inhibition of OATP1B1 (unknown origin) expressed in HEK293 cells assessed as reduction of [3H]E217betaG substrate uptake at 100 uM by liquid scintillation counting; type: ADME, cell-based; conditions: hek293, 100 µM; procedure, shortened: as §1
T2 sequence (Q9Y6L6 whole entry): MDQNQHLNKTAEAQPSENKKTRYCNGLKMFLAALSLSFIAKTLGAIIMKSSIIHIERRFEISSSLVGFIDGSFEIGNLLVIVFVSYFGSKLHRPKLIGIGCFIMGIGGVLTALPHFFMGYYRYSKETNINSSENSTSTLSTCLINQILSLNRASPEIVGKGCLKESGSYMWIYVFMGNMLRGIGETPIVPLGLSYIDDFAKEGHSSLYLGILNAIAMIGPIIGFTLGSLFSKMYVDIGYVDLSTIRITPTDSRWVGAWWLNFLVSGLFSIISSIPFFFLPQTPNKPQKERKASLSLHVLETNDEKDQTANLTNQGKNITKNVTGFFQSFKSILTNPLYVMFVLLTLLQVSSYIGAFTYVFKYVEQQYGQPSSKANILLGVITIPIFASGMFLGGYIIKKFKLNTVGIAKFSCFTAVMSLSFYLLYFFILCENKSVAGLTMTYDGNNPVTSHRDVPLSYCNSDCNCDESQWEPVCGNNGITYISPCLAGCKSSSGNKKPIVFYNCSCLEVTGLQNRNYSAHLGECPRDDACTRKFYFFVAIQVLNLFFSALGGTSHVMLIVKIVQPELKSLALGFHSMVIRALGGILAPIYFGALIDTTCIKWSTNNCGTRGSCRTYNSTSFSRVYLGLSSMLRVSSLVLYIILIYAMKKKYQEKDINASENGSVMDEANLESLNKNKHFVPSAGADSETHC

[4] = Drug uptake in human intestine at 5 mg, po; type: ADME, tissue-based; conditions: in vivo
[5] = Protein binding in plasma (unknown origin); type: ADME, cell-free; conditions: read-out: PPB (converted)
P-glycoprotein [6] = assay: Permeability assessed as human P-glycoprotein-mediated transport across basolateral to apical side expressed in pig LLC-PK1 cells at 2 uM by liquid scintillation counting; type: ADME, cell-based
P-glycoprotein [7] = assay: Permeability assessed as human P-glycoprotein-mediated transport across apical to basolateral side expressed in pig LLC-PK1 cells at 500 uM by liquid scintillation counting; type: ADME, cell-based
[8] = target: T3, Solute carrier family 22 member 6 (Homo sapiens, UniProt Q4U2R8); assay: Inhibition of OAT1 (unknown origin) expressed in HEK293 cells assessed as reduction of [3H]PAH substrate uptake at 100 uM by liquid scintillation counting; type: ADME, cell-based; conditions: hek293, 100 µM; procedure, shortened: as §1
T3 sequence (Q4U2R8 whole entry): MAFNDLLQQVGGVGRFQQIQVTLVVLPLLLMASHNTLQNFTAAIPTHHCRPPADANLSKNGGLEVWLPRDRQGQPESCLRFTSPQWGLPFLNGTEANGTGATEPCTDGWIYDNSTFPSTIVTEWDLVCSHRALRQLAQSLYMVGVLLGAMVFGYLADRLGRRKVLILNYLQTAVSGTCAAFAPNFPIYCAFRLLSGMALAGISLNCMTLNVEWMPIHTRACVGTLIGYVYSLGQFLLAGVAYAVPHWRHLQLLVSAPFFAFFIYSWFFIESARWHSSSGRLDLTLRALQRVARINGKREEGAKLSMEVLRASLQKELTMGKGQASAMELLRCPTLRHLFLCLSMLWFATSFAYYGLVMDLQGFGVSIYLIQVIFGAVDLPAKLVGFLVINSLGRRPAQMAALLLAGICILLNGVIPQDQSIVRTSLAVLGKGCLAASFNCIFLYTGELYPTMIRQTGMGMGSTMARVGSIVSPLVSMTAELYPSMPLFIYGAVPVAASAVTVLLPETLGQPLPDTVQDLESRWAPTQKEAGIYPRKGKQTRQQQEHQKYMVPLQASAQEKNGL

**Q.** Which “inhibition (INH)” value [1] does the source give for `CC#CCn1c(N2CCC[C@@H](N)C2)nc2c1c(=O)n(Cc1nc(C)c3ccccc3n1)c(=O)n2C` [LINAGLIPTIN] here?
**A.** Its value is 0%.

**Q.** What about the Time [2] of the same compound?
**A.** Its Time is 4.4 h.

**Q.** What about the “inhibition (INH)” value [3] of the same compound?
**A.** Its value is 35.5%.

**Q.** And the Drug uptake [4]?
**A.** Its Drug uptake is 42.3 µM.

**Q.** And the fraction unbound [5]?
**A.** The fraction unbound was 0.2.

**Q.** And the Papp B→A at 2 µM (P-glycoprotein [6])?
**A.** Its Papp B→A at 2 µM is 39.4 ×10⁻⁶ cm/s.

**Q.** What about the Papp A→B at 500 µM (P-glycoprotein [7]) of the same compound?
**A.** The Papp A→B at 500 µM was 26.7 ×10⁻⁶ cm/s.

**Q.** And the “inhibition (INH)” value [8]?
**A.** The value was 1.07%.
